Source: ChEMBL document CHEMBL1127590 (J Med Chem, 1994)

Legend:
[1] = molecular target: T1, 3-oxo-5-alpha-steroid 4-dehydrogenase 2 (Homo sapiens, UniProt P31213); experiment: In vitro inhibitory activity against human type 2 5-alpha reductase
T1 sequence (P31213 whole entry): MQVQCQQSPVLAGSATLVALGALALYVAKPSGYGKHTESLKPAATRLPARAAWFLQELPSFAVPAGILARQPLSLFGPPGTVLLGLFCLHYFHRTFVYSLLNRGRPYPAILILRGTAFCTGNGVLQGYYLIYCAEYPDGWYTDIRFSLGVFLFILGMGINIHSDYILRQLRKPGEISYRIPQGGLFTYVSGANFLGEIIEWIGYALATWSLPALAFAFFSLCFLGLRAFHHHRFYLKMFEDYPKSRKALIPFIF

[2] = molecular target: T2, 3-oxo-5-alpha-steroid 4-dehydrogenase 1 (Homo sapiens, UniProt P18405); experiment: In vitro inhibitory activity against human type 1 5-alpha reductase
T2 sequence (P18405 whole entry): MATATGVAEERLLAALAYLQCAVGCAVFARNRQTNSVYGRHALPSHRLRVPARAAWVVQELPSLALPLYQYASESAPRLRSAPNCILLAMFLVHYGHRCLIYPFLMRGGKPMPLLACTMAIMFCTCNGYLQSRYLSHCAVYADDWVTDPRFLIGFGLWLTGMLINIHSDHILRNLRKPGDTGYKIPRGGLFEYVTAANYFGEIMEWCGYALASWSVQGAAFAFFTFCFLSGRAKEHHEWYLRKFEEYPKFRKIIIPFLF
How it was run: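 Used microsomes from baculovirus-infected SF-9 cells expressing recombinant human type 1 5AR, at final enzyme 0.05–5 nM. Buffer at pH 7 and 37 °C contained an NADPH-regenerating system. Inhibitor was preincubated 10 min before adding 100 nM [3H]testosterone.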

[3] = In vitro inhibitory activity against human adrenal 3-beta hydroxy-delta 5-teroid isomerase
How it was run: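 Microsomes were prepared from human adrenal tissue by homogenization and differential centrifugation. Inhibitor in 50% DMSO was preincubated 10 min at 37 °C in 100 mM potassium phosphate pH 7.5 with 1 mM NAD+. The reaction was started with 100 nM [3H]DHEA and quenched in ethanol after 15 min. DHEA-to-androstenedione conversion was measured by radio-HPLC.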

SMILES | IC50 [1] | Ki [2] | Ki [3]
CCN(CC)C(=O)[C@H]1CCC2C3CNC4=C(Cl)C(=O)CC[C@]4(C)C3CC[C@@]21C (some centres not stated) | – | 51 nM | 27 nM
C[C@]12CCC(=O)C=C1NCC1C2CC[C@@]2(C)C1CC[C@@H]2C(=O)N1CCOCC1 (some centres not stated) | – | – | 190 nM
CCCCCCCCC(=O)[C@H]1CCC2C3CNC4=CC(=O)CC[C@]4(C)C3CC[C@@]21C (some centres not stated) | < 0.1 nM | 1 nM | 7.5 nM
CCN(CC)C(=O)[C@H]1CCC2C3CN(C)C4=C(C)C(=O)CC[C@]4(C)C3CC[C@@]21C (some centres not stated) | – | 82 nM | 11 nM
CCN(CC)C(=O)[C@H]1CCC2C3CNC4=C(Br)C(=O)CC[C@]4(C)C3CC[C@@]21C (some centres not stated) | 2.1 nM | 97 nM | 13 nM
C[C@]12CCC(=O)C=C1NCC1C2CC[C@@]2(C)C1CC[C@@H]2C(=O)c1cccc2ccccc12 (some centres not stated) | < 0.1 nM | 15 nM | 7.8 nM
CCCCN1CC2C(CC[C@@]3(C)C2CC[C@@H]3C(=O)N(CC)CC)[C@@]2(C)CCC(=O)C=C12 (some centres not stated) | – | 7800 nM | 3600 nM
C[C@]12CCC(=O)C=C1NCC1C2CC[C@@]2(C)C1CC[C@@H]2C(=O)N1CCCCC1 (some centres not stated) | – | 85 nM | 110 nM
CCN(CC)C(=O)[C@H]1CCC2C3CN(CC)C4=CC(=O)CC[C@]4(C)C3CC[C@@]21C (some centres not stated) | – | 1300 nM | 49 nM
CCN(CC)C(=O)[C@H]1CCC2C3CN(C(C)C)C4=CC(=O)CC[C@]4(C)C3CC[C@@]21C (some centres not stated) | 4.9 nM | 3400 nM | 1100 nM
C[C@]12CCC(=O)C=C1NCC1C2CC[C@@]2(C)C1CC[C@@H]2C(=O)CC1CCCCC1 (some centres not stated) | < 0.1 nM | 4 nM | 16 nM
C[C@]12CCC(=O)C=C1NCC1C2CC[C@@]2(C)C1CC[C@@H]2C(=O)NC(C1CCCCC1)C1CCCCC1 (some centres not stated) | – | – | 4000 nM
CCN(CC)C(=O)[C@H]1CCC2C3CNC4=C(I)C(=O)CC[C@]4(C)C3CC[C@@]21C (some centres not stated) | – | 690 nM | 15 nM
CCC1=C2NCC3C(CC[C@@]4(C)C3CC[C@@H]4C(=O)N(CC)CC)[C@@]2(C)CCC1=O (some centres not stated) | 180 nM | 4100 nM | 47 nM
C[C@]12CCC(=O)C=C1NCC1C2CC[C@@]2(C)C1CC[C@@H]2C(=O)N1CCSCC1 (some centres not stated) | – | – | 31 nM
CCN(CC)C(=O)[C@H]1CCC2C3CN=C4C=C(O)C5CC5[C@]4(C)C3CC[C@@]21C (some centres not stated) | 1.8 nM | 14000 nM | 95 nM
CN1CC2C(CC[C@@]3(C)C2CC[C@@H]3C(=O)NC23CC4CC(CC(C4)C2)C3)[C@@]2(C)CCC(=O)C(Br)=C12 (some centres not stated) | 1.7 nM | 8.6 nM | 8.3 nM
CC(C)(C)NC(=O)[C@H]1CCC2C3CN=C4C=C(O)C5CC5[C@]4(C)C3CC[C@@]21C (some centres not stated) | 4.4 nM | 49000 nM | 300 nM
CCN(CC)C(=O)[C@H]1CCC2C3CN(CC(=O)O)C4=CC(=O)CC[C@]4(C)C3CC[C@@]21C (some centres not stated) | 1500 nM | 10000 nM | 180 nM
C[C@]12CC[C@H]3[C@@H](CNC4=CC(=O)CC[C@@]43C)[C@@H]1CC[C@@H]2C(=O)OC1[C@H]2C[C@@H]3C[C@@H](C[C@H]1C3)C2 (some centres not stated) | < 0.1 nM | 6.9 nM | 180 nM
CC1=C2N(C)CC3C(CC[C@@]4(C)C3CC[C@@H]4C(=O)NC(C)(C)C)[C@@]2(C)CCC1=O (some centres not stated) | – | 60 nM | 23 nM
CC(C)CC(=O)[C@H]1CCC2C3CNC4=C(Br)C(=O)CC[C@]4(C)C3CC[C@@]21C (some centres not stated) | – | 3.2 nM | 2.3 nM
CCN(CC)C(=O)[C@H]1CCC2C3CN(C)C4=CC(=O)C5CC5[C@]4(C)C3CC[C@@]21C (some centres not stated) | – | 10000 nM | 10 nM
CCN(CC)C(=O)[C@H]1CCC2C3CN(Cc4ccccc4)C4=CC(=O)CC[C@]4(C)C3CC[C@@]21C (some centres not stated) | – | 10000 nM | 16000 nM

Second part, the molecule after the results:

IC50 [1] | Ki [2] | Ki [3] | SMILES
< 0.1 nM | 39 nM | 11 nM | C[C@]12CCC(=O)C=C1NCC1C2CC[C@@]2(C)C1CC[C@@H]2C(=O)c1c(F)cccc1F (some centres not stated)
3.4 nM | 3500 nM | 510 nM | CCN(CC)C(=O)[C@H]1CCC2C3CNC4=CC(=O)C(C)C[C@]4(C)C3CC[C@@]21C (some centres not stated)
– | 5900 nM | 11000 nM | CCCCCCN1CC2C(CC[C@@]3(C)C2CC[C@@H]3C(=O)N(CC)CC)[C@@]2(C)CCC(=O)C=C12 (some centres not stated)
– | – | 160 nM | C[C@]12CCC(=O)C=C1NCC1C2CC[C@@]2(C)C1CC[C@@H]2C(=O)NN(c1ccccc1)c1ccccc1 (some centres not stated)
3000 nM | 40000 nM | 34000 nM | CCN(CC)C(=O)[C@H]1CCC2C3CN(C(C)=O)C4=CC(=O)CC[C@]4(C)C3CC[C@@]21C (some centres not stated)
– | – | 220 nM | C[C@]12CCC(=O)C=C1NCC1C2CC[C@@]2(C)C1CC[C@@H]2C(=O)N1CCNCC1 (some centres not stated)
– | 12 nM | 11 nM | CCCC(=O)[C@H]1CCC2C3CNC4=CC(=O)CC[C@]4(C)C3CC[C@@]21C (some centres not stated)
< 0.1 nM | – | 10 nM | CC(C)CC(=O)[C@H]1CCC2C3CNC4=CC(=O)CC[C@]4(C)C3CC[C@@]21C (some centres not stated)
0.5 nM | 280 nM | 1900 nM | CC(C)c1cc(C(C)C)c(C(=O)[C@H]2CCC3C4CNC5=CC(=O)CC[C@]5(C)C4CC[C@@]32C)c(C(C)C)c1 (some centres not stated)
– | – | 50 nM | CON(C)C(=O)[C@H]1CCC2C3CNC4=CC(=O)CC[C@]4(C)C3CC[C@@]21C (some centres not stated)
< 0.1 nM | 4.5 nM | 13 nM | C[C@]12CCC(=O)C(Br)=C1NCC1C2CC[C@@]2(C)C1CC[C@@H]2C(=O)NC12CC3CC(CC(C3)C1)C2 (some centres not stated)
– | – | 150 nM | CC(C)(C)NC(=O)[C@H]1CCC2C3CNC4=CC(=O)CC[C@]4(C)C3CC[C@@]21C (some centres not stated)
5.7 nM | 1300 nM | 22 nM | CCN(CC)C(=O)[C@H]1CCC2C3CN(C)C4=CC(=O)C=C[C@]4(C)C3CC[C@@]21C (some centres not stated)
1.3 nM | 340 nM | 180 nM | CCCN1CC2C(CC[C@@]3(C)C2CC[C@@H]3C(=O)NC(c2ccccc2)c2ccccc2)[C@@]2(C)C=CC(=O)C=C12 (some centres not stated)
0.23 nM | 5 nM | 20 nM | CCN(CC)C(=O)[C@H]1CC[C@H]2[C@@H]3CC[C@H]4N(C)C(=O)CC[C@]4(C)[C@H]3CC[C@]12C
– | 24000 nM | 520 nM | CCCN1CC2C(CC[C@@]3(C)C2CC[C@@H]3C(=O)N(CC)CC)[C@@]2(C)CCC(=O)C=C12 (some centres not stated)
8.1 nM | 280 nM | 91 nM | CCN(CC)C(=O)[C@H]1CCC2C3CNC4=C(C)C(=O)C=C[C@]4(C)C3CC[C@@]21C (some centres not stated)
6.7 nM | 1400 nM | 62 nM | CN1CC2C(CC[C@@]3(C)C2CC[C@@H]3C(=O)NC(C)(C)C)[C@@]2(C)C=CC(=O)C=C12 (some centres not stated)
– | – | 12 nM | COC(=O)[C@H]1CCC2C3CNC4=CC(=O)CC[C@]4(C)C3CC[C@@]21C (some centres not stated)
< 0.1 nM | – | 100 nM | C[C@]12CCC(=O)C=C1NCC1C2CC[C@@]2(C)C1CC[C@@H]2C(=O)NC(c1ccccc1)(c1ccccc1)c1ccccc1 (some centres not stated)
– | – | 60 nM | CCN(CC)C(=O)[C@H]1CCC2C3CNC4=CC(=O)CC[C@]4(C)C3CC[C@@]21C (some centres not stated)
0.18 nM | 1600 nM | 160 nM | CC(C)(C)NC(=O)[C@H]1CC[C@H]2[C@@H]3CC=C4C=C(C(=O)O)CC[C@]4(C)[C@H]3CC[C@]12C [EPRISTERIDE]
– | 38 nM | 62 nM | CC(C)(C)N(O)C(=O)[C@H]1CCC2C3CNC4=CC(=O)CC[C@]4(C)C3CC[C@@]21C (some centres not stated)
